Reference: PubChem BioAssay AID651945 (The Scripps Research Institute Molecular Screening Center, 2012)

Molecular target: Heat shock 70 kDa protein 1A (Homo sapiens) (UniProt P0DMV8)
Test: Hsp70 gene expression change – cell-based, fluorescence, HeLa, orthogonal assay, late-stage follow-up (AID 651945)
Settings: HeLa Hsp70 mRNA, qRT-PCR, 4 h; at 10 µM; stronger effect = higher value
Method in brief: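 system = HeLa cells, human Hsp70 gene expression | timing = 4 h compound exposure before cell harvest | measured by = Hsp70 and GAPDH transcript levels by qRT-PCR | read-out basis = GAPDH-normalized Hsp70 mRNA fold change versus DMSO | controls = DMSO vehicle-treated cells as baseline reference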

Sequence of Heat shock 70 kDa protein 1A (Homo sapiens) (P0DMV8 whole entry, looked up): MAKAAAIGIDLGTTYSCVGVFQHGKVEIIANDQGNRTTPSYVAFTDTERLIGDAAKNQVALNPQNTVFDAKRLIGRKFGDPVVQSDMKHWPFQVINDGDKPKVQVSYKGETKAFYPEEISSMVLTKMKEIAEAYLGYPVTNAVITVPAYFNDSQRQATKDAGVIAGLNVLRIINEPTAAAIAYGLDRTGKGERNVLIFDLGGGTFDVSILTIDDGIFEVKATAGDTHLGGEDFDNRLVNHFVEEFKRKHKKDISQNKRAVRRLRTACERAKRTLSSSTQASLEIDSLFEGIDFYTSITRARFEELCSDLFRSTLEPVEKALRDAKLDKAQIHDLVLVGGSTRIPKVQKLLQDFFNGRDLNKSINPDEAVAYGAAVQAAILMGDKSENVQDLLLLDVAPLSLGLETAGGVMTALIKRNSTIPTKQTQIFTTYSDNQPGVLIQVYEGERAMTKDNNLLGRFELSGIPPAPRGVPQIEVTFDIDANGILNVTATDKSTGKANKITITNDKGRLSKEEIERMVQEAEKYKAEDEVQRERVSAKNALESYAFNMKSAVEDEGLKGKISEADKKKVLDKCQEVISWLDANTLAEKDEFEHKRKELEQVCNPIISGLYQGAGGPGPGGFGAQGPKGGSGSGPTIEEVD

Work on COc1ccc(/C=C/C=C2C(=O)NC(=O)NC2=O)cc1 yielded a fold change of 2.4.
